Reference: article PMC3954597 (Biochemistry, 2014)

Key:
Type in all cases: biochemical
[1] = molecular target: T1, PTP-PEST (Homo sapiens, UniProt Q05209); experiment: PTP assay with pY peptide substrates, PTP-PEST; conditions: for kcat/KM x10^6 / Km / kcat: catalytic domain, 100 mM HEPES pH 7.4, monitored at 282 nm
T1 sequence (Q05209 5-300): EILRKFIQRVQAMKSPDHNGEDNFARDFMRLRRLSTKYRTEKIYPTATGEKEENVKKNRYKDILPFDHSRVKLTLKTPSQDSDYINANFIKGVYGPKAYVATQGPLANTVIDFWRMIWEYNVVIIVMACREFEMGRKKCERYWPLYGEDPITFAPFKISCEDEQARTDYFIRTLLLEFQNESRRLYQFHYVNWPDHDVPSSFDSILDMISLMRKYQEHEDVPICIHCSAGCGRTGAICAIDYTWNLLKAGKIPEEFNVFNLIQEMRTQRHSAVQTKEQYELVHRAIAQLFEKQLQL

[2] = molecular target: T2, PTP1B (Homo sapiens, UniProt P18031); experiment: PTP assay, wild-type PTP1B; conditions: for kcat/KM x10^6: WT catalytic domain aa 1–321, 100 mM HEPES pH 7.4, monitored at 282 nm
T2 sequence (P18031 1-321): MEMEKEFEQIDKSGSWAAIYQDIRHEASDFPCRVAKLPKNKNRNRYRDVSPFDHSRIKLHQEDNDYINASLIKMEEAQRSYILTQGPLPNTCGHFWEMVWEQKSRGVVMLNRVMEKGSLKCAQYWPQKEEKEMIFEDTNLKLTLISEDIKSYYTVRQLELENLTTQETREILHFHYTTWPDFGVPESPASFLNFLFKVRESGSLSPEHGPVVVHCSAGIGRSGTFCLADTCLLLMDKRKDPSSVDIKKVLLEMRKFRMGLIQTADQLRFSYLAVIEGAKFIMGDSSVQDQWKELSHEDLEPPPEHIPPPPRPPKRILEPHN
How it was run: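 E. coli-expressed catalytic domains were used: wild-type, R24M or R47E PTP1B (aa 1–321), and SHP-1 (aa 205–595). Reactions started with PTP (0.5–20000 nM final) and dephosphorylation was monitored continuously at 282 nm. kcat, KM and kcat/KM came from initial-rate fits (Michaelis–Menten, or V = kcat[E][S]/KM when KM >> [S]) or from fits of progress curves.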

[3] = molecular target: T3, PTPRC (Homo sapiens, UniProt P08575); experiment: PTP assay, PTPRC; conditions: for kcat/KM x10^6 / Km / kcat: catalytic domain, 100 mM HEPES pH 7.4, monitored at 282 nm
T3 sequence (P08575 620-1236): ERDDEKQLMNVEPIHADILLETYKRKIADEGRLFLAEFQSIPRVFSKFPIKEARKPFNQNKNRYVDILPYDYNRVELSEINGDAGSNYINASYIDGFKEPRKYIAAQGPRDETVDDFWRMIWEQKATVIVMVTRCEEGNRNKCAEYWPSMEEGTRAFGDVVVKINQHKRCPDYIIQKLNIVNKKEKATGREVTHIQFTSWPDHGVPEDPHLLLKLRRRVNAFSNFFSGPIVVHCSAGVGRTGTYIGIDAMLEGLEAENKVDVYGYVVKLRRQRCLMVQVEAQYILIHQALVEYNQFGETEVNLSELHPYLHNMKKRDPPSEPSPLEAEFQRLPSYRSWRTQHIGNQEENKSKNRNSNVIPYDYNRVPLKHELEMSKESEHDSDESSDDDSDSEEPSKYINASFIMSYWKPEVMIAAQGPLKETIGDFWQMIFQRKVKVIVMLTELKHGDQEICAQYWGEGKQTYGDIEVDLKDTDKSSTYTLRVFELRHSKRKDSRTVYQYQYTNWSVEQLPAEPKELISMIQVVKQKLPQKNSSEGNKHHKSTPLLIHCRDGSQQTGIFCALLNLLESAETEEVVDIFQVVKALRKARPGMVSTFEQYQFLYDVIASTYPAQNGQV
How it was run: (§1)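 His-tagged catalytic domains were made in E. coli: PTPD2 aa 876–1187 and PTPRC aa 620–1236 with N-terminal tags, PTPD1 aa 875–1174 and SHP-2 aa 199–593 with C-terminal tags. Enzyme was added at 0.5–20000 nM final. A282 (Δε 1102 M−1 cm−1) was followed. Constants came from Michaelis–Menten fits of initial rates (<60 s), or from fits of progress curves run to substrate depletion.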

[4] = molecular target: T4, PTPRD (Homo sapiens, UniProt P23468); experiment: PTP assay, PTPRD
T4 sequence (P23468 1299-1899): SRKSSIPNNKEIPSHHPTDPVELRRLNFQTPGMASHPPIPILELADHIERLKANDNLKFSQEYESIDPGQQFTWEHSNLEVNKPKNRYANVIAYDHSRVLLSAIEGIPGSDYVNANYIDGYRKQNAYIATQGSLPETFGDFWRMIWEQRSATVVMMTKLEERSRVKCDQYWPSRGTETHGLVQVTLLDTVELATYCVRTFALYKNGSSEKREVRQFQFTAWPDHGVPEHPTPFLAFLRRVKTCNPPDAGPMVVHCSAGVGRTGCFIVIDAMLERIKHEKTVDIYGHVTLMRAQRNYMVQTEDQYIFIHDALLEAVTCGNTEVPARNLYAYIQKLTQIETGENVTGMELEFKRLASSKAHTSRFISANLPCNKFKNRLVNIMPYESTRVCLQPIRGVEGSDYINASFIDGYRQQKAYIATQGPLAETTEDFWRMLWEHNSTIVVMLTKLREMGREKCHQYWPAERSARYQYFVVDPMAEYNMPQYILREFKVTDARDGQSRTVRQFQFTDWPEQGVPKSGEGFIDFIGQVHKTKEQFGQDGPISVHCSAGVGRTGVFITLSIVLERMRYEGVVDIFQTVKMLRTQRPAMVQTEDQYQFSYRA

[5] = molecular target: T5, PTPD1 (Homo sapiens, UniProt Q16825); experiment: PTP assay, PTPD1
T5 sequence (Q16825 875-1174): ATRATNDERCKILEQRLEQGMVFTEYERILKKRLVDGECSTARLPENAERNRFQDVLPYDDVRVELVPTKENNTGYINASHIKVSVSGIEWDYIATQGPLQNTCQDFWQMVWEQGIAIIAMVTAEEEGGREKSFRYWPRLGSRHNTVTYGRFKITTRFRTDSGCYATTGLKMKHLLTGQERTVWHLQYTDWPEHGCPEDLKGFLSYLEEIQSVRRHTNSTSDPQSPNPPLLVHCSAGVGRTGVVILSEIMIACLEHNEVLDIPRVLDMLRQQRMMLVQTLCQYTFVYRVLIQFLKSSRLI
How it was run: as §1

[6] = catalytic domain, 100 mM HEPES pH 7.4, monitored at 282 nm
[7] = kcat/KM of neutral peptide over basic Ac-YRKRFpYRYKF-NH2
[8] = kcat/KM of acidic peptide over basic Ac-YRKRFpYRYKF-NH2
[9] = kcat/KM of acidic peptide over neutral Ac-SASASpYSASA-NH2

Row | Substance | kcat/KM x10^6 [1] | kcat/KM x10^6 [2] | kcat/KM x10^6 [3] | kcat/KM x10^6 [4, 6] | kcat/KM x10^6 [5, 6] | Km [1] [µM] | kcat [1] [s⁻¹] | Km [3] [µM] | kcat [3] [s⁻¹] | other results
1 | Ac-YRKRFpYRYKF-NH2 | 0.0015 x10^6 M^−1 s^−1 | 0.037 x10^6 M^−1 s^−1 | 0.049 x10^6 M^−1 s^−1 | 0.0007 x10^6 M^−1 s^−1 | 0.0000057 x10^6 M^−1 s^−1 |  |  |  |  | 
2 | Ac-SASASpYSASA-NH2 | 0.20 x10^6 M^−1 s^−1 | 2.3 x10^6 M^−1 s^−1 | 2.0 x10^6 M^−1 s^−1 | 0.00068 x10^6 M^−1 s^−1 | 0.0000038 x10^6 M^−1 s^−1 | 800 ± 10 | 160 ± 2 | 170 ± 20 | 340 ± 50 | kcat/KM x 10^7 ([2]; WT PTP1B aa 1–321, pH 7.4): 0.23 x 10^7 M^−1 s^−1; Neutral/Basic ratio of kcat/KM values [2, 7]: 61; Neutral/Basic ratio of kcat/KM values [3, 7]: 41; Neutral/Basic ratio of kcat/KM values [4, 7]: 1; Neutral/Basic ratio of kcat/KM values [5, 7]: 0.7
3 | Ac-YDEDFpYDYEF-NH2 | 220 x10^6 M^−1 s^−1 | 55 x10^6 M^−1 s^−1 | 43 x10^6 M^−1 s^−1 | 0.014 x10^6 M^−1 s^−1 | 0.0012 x10^6 M^−1 s^−1 | 2.2 ± 0.5 | 470 ± 10 | 7 ± 0.9 | 300 ± 20 | Acidic/Basic ratio of kcat/KM values [1, 8]: 150000; Acidic/Neutral ratio of kcat/KM values [1, 9]: 1100; Acidic/Basic ratio of kcat/KM values [2, 8]: 1500; Acidic/Neutral ratio of kcat/KM values [2, 9]: 24; Acidic/Basic ratio of kcat/KM values [3, 8]: 880; Acidic/Neutral ratio of kcat/KM values [3, 9]: 22; Km [4, 6]: > 60 µM; kcat [4, 6]: >0.86 s⁻¹; Acidic/Basic ratio of kcat/KM values [4, 8]: 21; Acidic/Neutral ratio of kcat/KM values [4, 9]: 21; Km [5, 6]: 26 ± 5 µM; kcat [5, 6]: 0.032 ± 0.005 s⁻¹; Acidic/Basic ratio of kcat/KM values [5, 8]: 220; Acidic/Neutral ratio of kcat/KM values [5, 9]: 330
